# Screening results (PubChem)
# An excerpt weighted towards active compounds, which were near 2.1% of everything screened.
# STK33 kinase inh: blocks human STK33 kinase activity | AID 2661 | Q9BYT3 | actives 0.073% (n = 320,000) | purified STK33, MBP phosphorylation, ADP-Glo luminescence | inhibition, % at 10 µM;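 active = inhibition at or above 25%, using the most active replicate where run in duplicate; inactive = inhibition below 25%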
# GSK3beta inhib: blocks human GSK3beta kinase activity | GST-GSK3beta kinase, ADP-Glo luminescence, 60 min; stronger effect = lower value | activity score (negative = inhibition), % at 10 µM | AID 2097 | P49841 | actives 0.038% (n = 300,000);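 active = more than half of replicate wells score below -50%, meaning over 50% inhibition versus plate controls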;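 also: 0% = median DMSO wells and -100% = median GW8510 positive control wells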
#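 Test system: GST-tagged human GSK3beta kinase, cell-free; evaluation: activity score scaled between in-plate DMSO and GW8510 controls; measured by: ADP-Glo luminescence; incubation: 60 min reaction, RT; benchmarks: DMSO and 20 µM GW8510; reagent: peptide substrate plus 25 µM ATP (final); medium: Tris/MgCl2 kinase buffer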
# MEKK2mut PB1 HTS: signal of MEK5 binding to mutant human MEKK2 PB1 domain. percent response, % at 10 µM. actives 0.35% (n = 290,000). AID 1530. bead flow cytometry, Alexa488-MEK5 binding to MEKK2 mutant; in the data active = percent response above about 24%, passing the limit was not always enough
# GSK3A inh: human GSK-3 alpha kinase inhibition. ADP-Glo luminescence, 60 min. inhibition, % at 10 µM. actives 0.1% (n = 320,000). AID 2650;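 active = more than half of replicates show inhibition above 20%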;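 also: GST-tagged GSK-3 alpha with peptide substrate and 25 µM ATP; 0% = DMSO neutral wells and 100% = GW8510 positive control wells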
# Target sequence (P49840 whole entry, looked up): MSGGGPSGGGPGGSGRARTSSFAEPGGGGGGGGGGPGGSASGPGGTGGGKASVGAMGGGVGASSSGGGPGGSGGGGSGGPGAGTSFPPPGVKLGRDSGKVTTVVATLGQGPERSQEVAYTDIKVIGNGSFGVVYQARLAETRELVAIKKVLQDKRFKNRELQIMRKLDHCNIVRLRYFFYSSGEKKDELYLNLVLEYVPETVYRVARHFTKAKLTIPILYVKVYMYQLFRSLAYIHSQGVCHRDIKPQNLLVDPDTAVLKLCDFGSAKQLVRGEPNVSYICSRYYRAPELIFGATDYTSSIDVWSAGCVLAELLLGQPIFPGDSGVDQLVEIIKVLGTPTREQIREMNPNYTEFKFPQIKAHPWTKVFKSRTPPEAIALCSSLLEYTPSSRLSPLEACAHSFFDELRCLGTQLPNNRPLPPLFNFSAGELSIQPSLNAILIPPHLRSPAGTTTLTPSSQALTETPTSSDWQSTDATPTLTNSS
# MEKK2wt PB1 HTS: raises or lowers MEK5 binding to wildtype human MEKK2 PB1 domain; Q9Y2U5; bead flow cytometry, Alexa488-MEK5 binding to MEKK2 WT; actives lie on both sides; binding response (% of control), % at 10 µM; actives 1.1% (n = 290,000); AID 1531; in the data active = binding response below about 67% or above about 130%
# MEKK3 PB1 HTS: raises or lowers MEK5 binding to the human MEKK3 PB1 domain; actives 1.4% (n = 290,000); bead-based flow cytometry, Alexa488-MEK5 binding to MEKK3; actives lie on both sides; 0 = blocked by unlabeled MEK5, 100 = vehicle; Q99759; AID 1529; binding response (% of control), % at 10 µM;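 active = binding response more than 3 SD above or below the average of its plate-row segment, actives on both sides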;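 also: Alexa488 bead fluorescence after subtracting the streptavidin-only scavenger bead signal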
# MEKK2wt confirm: raises or lowers MEK5 binding to wildtype human MEKK2, retest. shares compounds with MEKK3 PB1 HTS. bead flow cytometry, Alexa488-MEK5 binding to MEKK2 WT; actives lie on both sides. binding response (% of control), % at 10 µM. actives 2.4% (n = 5,900). AID 1892; in the data active = binding response below about 16% or above about 210%; inactive = in between
# MEKK2mut-MEK5: signal of MEK5 binding to mutant human MEKK2, retest | shares compounds with MEKK3 PB1 HTS | bead flow cytometry, Alexa488-MEK5 binding to MEKK2 mutant | percent response, % at 10 µM | actives 2% (n = 5,900) | AID 1893; in the data active = percent response mostly above about 71%, no sharp cut-off; inactive = mostly below about 38%;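 also: higher means compound restores mutant binding toward wildtype level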
# MEKK3-MEK5 inh: MEKK3-MEK5 PB1 inhibition, single concentration confirmation. shares compounds with MEKK3 PB1 HTS. bead flow cytometry, Alexa488-MEK5 binding to MEKK3; stronger effect = lower value. binding response (% of control), % at 10 µM. actives 1.8% (n = 5,900). AID 1894;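 active = binding response below 72% of control, or above a set upper limit, though filed actives all read lower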;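 also: 100% = DMSO only wells and 0% = binding blocked by excess unlabeled MEK5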
# Active calls of the source: *; . = not tested or not shown; [ ] = dose if it differs, or a comment.
SMILES,STK33 kinase inh,GSK3beta inhib,MEKK2mut PB1 HTS,GSK3A inh,MEKK2wt PB1 HTS,MEKK3 PB1 HTS,MEKK2wt confirm,MEKK2mut-MEK5,MEKK3-MEK5 inh
N=C1c2ccccc2CN1NC(=O)c1ccc(Br)cc1,0,0,1,-1,105,105,.,.,.
O=C(NCNC(=O)NC1C(=O)NC(=O)N1CO)NC1C(=O)NC(=O)N1CO (stereo not given),-1,.,.,-4,.,.,.,.,.
Fc1ccc(CCNCc2cccc(Cl)c2)cc1,-1,-3,-7,-3,93,75*[inhibitor],111,18,105
Cc1cccc2c1=NC(=O)/C(=C/c1c(O)[nH]c(=O)[nH]c1=O)C=2,0,2,-1,0,101,147*,97,-7,96
CCOc1ccc(-c2cc(C)[n+](CCc3ccc(OC)c(OC)c3)c(-c3ccc(OCC)cc3)c2)cc1,0,-3,37*,6,141*,113,51,-13,86
CCN1C(=O)C(=C/C=C/c2ccco2)C(=O)N(CC)C1=S,3,5,-3,-4,59*[inhibitor],86,84,-9,94
c1ccc2c(CN3CCN(C4CCCCC4)CC3)c[nH]c2c1,-1,0,44*,0,168*,114,167,50,105
O=C1NC(=O)C2(Cc3ccccc3N3CCCC32)C(=O)N1Cc1ccccc1 (stereo not given),1,-2,-30,2,-30*[inhibitor],-2.0*[inhibitor],100,0,102
Cc1cc(C(=O)C[N+]23CCN(CC2)CC3)c(C)n1-c1ccc(Br)cc1,-1,1,12,0,158*,146*,120,15,106
O=C1NC(=S)N(Cc2ccco2)C(=O)/C1=C\c1cccs1,.,.,-52,.,90,89,.,.,.
COc1ccc(CC(C)NCCC(c2ccccc2)c2ccccc2)cc1 (stereo not given),-1,2,28*,3,171*,111,120,8,103
CCOC(=O)c1c(C)n(Cc2ccccc2)c2ccc(OCC(O)CNC(C)(C)C)cc12 (stereo not given),-1,-3,21,1,150*,107,150,36,106
c1ccc2nc(OCCN3CC3)ccc2c1,-1,2,32*,0,181*,108,135,15,103
Cc1nn(Cc2ccccc2Cl)c(C)c1C(=O)OCC(=O)NC1CCS(=O)(=O)C1 (stereo not given),-2,-2,4,2,104,105,.,.,.
CCN1C(=O)NC(=O)/C(=C/c2cc(C)n(-c3sc(C)c(C)c3C#N)c2C)C1=O,4,-1,1,3,102,130*,99,10,101
COc1cc(N2C(=O)CC(=O)NC2=O)cc(OC)c1OC,1,3,0,-2,107,96,.,.,.
COC(=O)C(O)(c1ccc(NC(=S)NC(=O)c2ccc(Cl)cc2Cl)cc1)C(F)(F)F (stereo not given),-2,0,3,-4,106,148*,92,-4,102
Cc1ccc(CNC2=NCCS2)cc1,0,-1,-33,-1,88,89,.,.,.
Cc1ccccc1OCCN=Cc1c(O)n(C)c(=O)n(C)c1=O,0,-6,-1,3,100,99,.,.,.
O=C1NC(=O)N(c2ccc(F)cc2)C(=O)/C1=C/c1ccc(N2CCOCC2)cc1,-2,0,-3,.,99,99,.,.,.
S=C1NCCN1,0,-6,-3,0,98,91,.,.,.
COc1cc(CNCCc2ccc3c(c2)OCO3)cc(OC)c1OC,.,-1,-13,.,60,47*[inhibitor],104,-1,103
Cn1c(O)c(C=NCCN2CCNCC2)c(=O)[nH]c1=O,-1,-4,5,6,107,101,.,.,.
CC1(C)C(C(=O)N2CCN(C(=O)c3ccccc3)CC2)C1(C)C,1,.,2,-2,96,100,.,.,.
COC(=O)C1=C(c2ccc(OC(F)(F)F)cc2)C[C@@H]2CC[C@H]1N2C(=O)NCCOc1ccc(OC)cc1,-1,.,.,-2,.,.,.,.,.
SMILES,STK33 kinase inh,GSK3beta inhib,MEKK2mut PB1 HTS,GSK3A inh,MEKK2wt PB1 HTS,MEKK3 PB1 HTS,MEKK2wt confirm,MEKK2mut-MEK5,MEKK3-MEK5 inh
Nc1ccc2c(c1)Cc1ccccc1-2,-3,0,0,-2,107,133*,101,-1,100
C=CCN1C(=O)NC(=O)/C(=C/c2cc3c4c(c2)CCCN4CCC3)C1=O,2,-2,8,-1,26*[inhibitor],93,89,-15,98
O=C1CN=C(c2ccc[nH]2)c2cc(Cl)ccc2N1,1,0,0,5,98,102,.,.,.
CCOC(=O)C(O)(c1ccc(NC(=S)NC(=O)c2ccc(Cl)cc2Cl)c(C)c1)C(F)(F)F (stereo not given),-2,0,1,-1,102,147*,92,-8,94
Cc1ccc2c(c1)C(c1ccccc1)NCC(=O)N2 (stereo not given),1,3,-11,-2,88,74*[inhibitor],50,-16,90
COc1cccc(N2C(=O)NC(=O)/C(=C/c3ccc4c(c3)Cc3ccccc3-4)C2=O)c1,-1,6,-5,-3,90,100,.,.,.
CN1CCN(c2nc3ccccc3o2)CC1,-2,3,-22,0,75,86,.,.,.
CCOC(=O)C(O)(c1ccc(NC(=S)NC(=O)c2ccc(Cl)cc2Cl)cc1)C(F)(F)F (stereo not given),0,1,-2,-1,102,112,.,.,.
C=CCN1C(=O)NC(=O)/C(=C/c2cnc(SC)nc2)C1=O,0,-2,1,-4,97,97,.,.,.
CCOc1ccc2c(c1)c(C(C)=O)c(C)n2Cc1ccco1,0,-6,-7,-1,92,94,.,.,.
Cc1cc(/C=C2\C(=O)NC(=O)N(c3ccc(Br)cc3)C2=O)c(C)n1-c1cc(C(=O)O)cc(C(=O)O)c1,-2,1,0,-9,100,98,.,.,.
Cc1nn(Cc2ccccc2Cl)c(C)c1C(=O)OCC(=O)NC1CCCC(C)C1C (stereo not given),-1,-1,1,-3,104,141*,103,-1,101
